Laboratory results reported in ChEMBL document CHEMBL4033696, “Repurposing of Proton Pump Inhibitors as first identified small molecule inhibitors of endo-β-N-acetylglucosaminidase (ENGase) for the treatment of NGLY1 deficiency, a rare genetic disease” (Bioorg Med Chem Lett, 2017).
Active and inactive are the calls of the source. No cut-off for these calls is given here. Residues, ends and D or L forms follow the SMILES beside them. *: point of attachment. Cbz = O=C(OCc1ccccc1)*

The compounds below were run against T1, Cytosolic endo-beta-N-acetylglucosaminidase (Homo sapiens) (UniProt Q8NFI3) (assay: Inhibition of recombinant human C-MYC/DDK-tagged ENGase expressed in HEK293T cells at 100 uM using heat inactivated bovine ribonuclease B as substrate pretreated for 15 mins followed by substrate addition after 90 mins by SDS-PAGE analysis). Details: HEK-293T.
T1 sequence (whole entry): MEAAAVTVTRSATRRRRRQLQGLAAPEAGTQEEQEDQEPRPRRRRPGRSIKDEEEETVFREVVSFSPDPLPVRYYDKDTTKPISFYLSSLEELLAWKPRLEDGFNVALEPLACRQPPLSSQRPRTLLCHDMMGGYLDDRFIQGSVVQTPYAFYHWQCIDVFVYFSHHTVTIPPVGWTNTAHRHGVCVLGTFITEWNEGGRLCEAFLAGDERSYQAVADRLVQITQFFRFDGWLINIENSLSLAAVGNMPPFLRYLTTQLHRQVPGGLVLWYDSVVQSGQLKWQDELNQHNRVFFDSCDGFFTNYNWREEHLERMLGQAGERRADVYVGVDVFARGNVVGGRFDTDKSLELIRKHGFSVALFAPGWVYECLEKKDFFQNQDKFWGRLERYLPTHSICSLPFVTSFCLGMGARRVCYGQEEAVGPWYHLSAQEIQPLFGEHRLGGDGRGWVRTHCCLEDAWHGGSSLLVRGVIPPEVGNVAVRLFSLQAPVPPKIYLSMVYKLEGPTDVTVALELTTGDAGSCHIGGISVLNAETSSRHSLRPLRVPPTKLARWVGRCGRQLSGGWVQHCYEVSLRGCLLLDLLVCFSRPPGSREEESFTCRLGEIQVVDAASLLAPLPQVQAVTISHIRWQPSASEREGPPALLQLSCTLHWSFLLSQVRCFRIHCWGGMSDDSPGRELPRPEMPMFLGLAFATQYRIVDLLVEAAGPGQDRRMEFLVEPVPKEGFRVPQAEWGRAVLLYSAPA
Method in brief: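 Recombinant human ENGase incubated with ribonuclease B substrate and test compound at 100 μM as a single-concentration screen. Reactions were then heat-inactivated and resolved on 12% SDS-PAGE as an electrophoretic mobility shift assay. Bands were stained with Coomassie blue R-250 and quantified by densitometry.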
In the case of `CC(C)C[C@@H](C=O)NC(=O)[C@H](CC(C)C)NC(=O)[C@H](CC(C)C)NC(=O)OCc1ccccc1` (Cbz-Leu-Leu-Leu-aldehyde), the inhibition is reported as “inactive”. For `CC(C)C[C@H](NC(=O)CNC(=O)c1cc(Cl)ccc1Cl)B(O)O`, the inhibition was “inactive”. For `CNCC[C@@H](Oc1ccccc1C)c1ccccc1`, the inhibition was “inactive”. With `N=C(N)NC(=O)Cc1c(Cl)cccc1Cl` the inhibition was “inactive”. In the case of `CC(=O)Nc1nnc(S(N)(=O)=O)s1`, the inhibition is reported as “inactive”. With `CCNC1=N[C@H]2[C@H](O)[C@@H](O)[C@H](CO)O[C@H]2S1` the inhibition was “inactive”. `CN1CCc2nc(C(=O)N[C@@H]3C[C@@H](C(=O)N(C)C)CC[C@@H]3NC(=O)C(=O)Nc3ccc(Cl)cn3)sc2C1` was tested, and the inhibition was “inactive”. `Clc1cccc(Cl)c1NC1=NCCN1` was tested, and the inhibition was “inactive”.

Each compound was assayed against T1, Cytosolic endo-beta-N-acetylglucosaminidase (Homo sapiens) (assay: (§1) Inhibition of recombinant human C-MYC/DDK-tagged ENGase expressed in HEK293T cells using heat inactivated bovine ribonuclease B as substrate pretreated for 15 mins followed by substrate addition after 90 mins by SDS-PAGE analysis). Details: HEK-293T.
Method in brief: (§2)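 Electrophoretic mobility shift assay: recombinant human ENGase with ribonuclease B and inhibitor at various concentrations, heat-inactivated, run on 12% SDS-PAGE, Coomassie R-250 staining, band densitometry. IC50 came either from 8-dose curves in three independent experiments or was estimated from four concentrations in two independent experiments.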
`COc1ccnc(C[S+]([O-])c2nc3cc(OC(F)F)ccc3[nH]2)c1OC` (stereo not given) was tested, and the inhibition was “inactive”. With `COc1ccc2[nH]c([S@@+]([O-])Cc3ncc(C)c(OC)c3C)nc2c1` the inhibition was “inactive”.

Each compound was assayed against T2, Cytosolic endo-beta-N-acetylglucosaminidase (Homo sapiens, UniProt Q8NFI3) (assay: as §1). Details: not given.
T2 sequence (Q8NFI3 whole entry): T1 sequence (whole entry)
Set-up: species or system HEK-293T
Method in brief: as §2
`COc1ccc2[nH]c([S+]([O-])Cc3ncc(C)c(OC)c3C)nc2c1` (stereo not given) [OMEPRAZOLE] was tested, and the IC50 was 25 µM. Compound `Cc1c(OCC(F)(F)F)ccnc1C[S+]([O-])c1nc2ccccc2[nH]1` (stereo not given) [LANSOPRAZOLE] has an IC50 of 24.4 µM. In the case of `COc1ccc2[nH]c([S+]([O-])Cc3ncc(C)c(OC)c3C)nc2n1` (stereo not given) [TENATOPRAZOLE], the IC50 is reported as 20 µM. For `COCCCOc1ccnc(C[S+]([O-])c2nc3ccccc3[nH]2)c1C` (stereo not given) [RABEPRAZOLE], the IC50 was 4.47 µM. `Cc1c(OCC(F)(F)F)ccnc1C[S@@+]([O-])c1nc2ccccc2[nH]1` [DEXLANSOPRAZOLE] was tested, and the IC50 was 25 µM.
